# Assay results reported in PubChem BioAssay AID504775 (Broad Institute, 2011).
# The whole screen tested about 320,000 compounds, of which about 310 (0.097%) were called active. For the sample, actives were picked, then their nearest neighbours and some compounds at random. A number with no mark means an inactive call.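 The calls were made as follows: active = mean replicate activation of at least 60% and every replicate at or above 60%; inconclusive = mean or all-replicate condition met, but not both; inactive = mean below 60% and not all replicates reaching 60%.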
# Experiment: enhancers of HDL lipid transfer via mSR-BI – ldlA[mSR-BI] CHO cells, DiI fluorescence, primary screen (AID 504775);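 also: 0% = median plate neutral-control signal and 100% = twice that signal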
# Conditions: DiI-HDL uptake fluorescence, 3 h, at 12.5 µM, active compounds read high, 100 = double the neutral-control signal
# Summary of the method: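 system = CHO ldlA[mSR-BI] cells, LDL receptor-null, SR-BI overexpressing | medium = Ham's F12 with 0.5% BSA, HEPES 25 mM, pH 7.4 | probe or stimulus = DiI-HDL 10 µg/mL | compound dosing = single-point compound dose | incubation = compound exposure 3 h, 37 °C | technique = DiI fluorescence, bottom read | read-out = cell-associated DiI fluorescence as measure of HDL uptake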
row,SMILES,activation
1,CCCCN1CC(CO)Oc2cccc(F)c2S1(=O)=O (configuration not stated),10.7%
2,CC(NC(=O)c1ccccc1)C(=O)Nc1ccccc1 (configuration not stated),-16.6%
3,CN(C)C(=O)CCc1ccc2c3c([nH]c2c1)[C@]1(CCC2CCCC2)[C@@H](C(=O)N2CCOCC2)C[C@H](CC(=O)NCc2ccco2)C(=O)N1CC3,14.3%
4,c1ccc2[nH]c(NCCN3CCOCC3)nc2c1,62.8% (active)
5,CCOC(=O)c1c(C)[nH]c(C(=O)OCC(=O)N2CCCC2=O)c1C,24.7%
6,Nc1ccc2[nH]c(=S)sc2c1,-5.72%
7,O=C1OCC2=C1C(c1ccc(Cl)cc1)c1cc3c(cc1O2)OCO3 (configuration not stated),-14%
8,COC(=O)c1ccc(CNC(=O)Cn2cc(C)c(=O)[nH]c2=O)cc1,-1.85%
9,COC1=CC(=O)OC(C)(c2ccccc2)C1 (configuration not stated),-8.07%
10,CCCOc1ccccc1C(=O)NCCCC(=O)O,21.5%
11,Cc1ccc(OCCNC(=O)c2cccc(S(=O)(=O)N3CCN(Cc4ccccc4)CC3)c2)cc1,-20.6%
12,NN=C(NN=Cc1ccccc1)c1ccccc1,1.04%
13,NC(=O)c1ncn([C@@H]2O[C@H](CNCc3cnc(N4CCOCC4)s3)[C@@H](O)[C@H]2O)n1,-12%
14,C/C(=N\Nc1ccc(Cl)nn1)c1ccccc1O,7.73%
15,COc1ccccc1N1CCN(C(=O)c2ccc(NC3=NC4CS(=O)(=O)CC4S3)cc2)CC1 (configuration not stated),14.4%
16,COc1ccc(S(=O)(=O)N2CCC(C(=O)N3CCc4ccccc4C3)CC2)cc1OC,4.32%
17,O=C(Nc1c(Br)cc2c(c1Br)Cc1cc([N+](=O)[O-])ccc1-2)C(Cl)Cl,-60.9%
18,COc1ccc(S(=O)(=O)N2CCc3ccccc32)cc1C(=O)Nc1cc(S(C)(=O)=O)ccc1Cl,-27.5%
19,O=[N+]([O-])c1ccc(N=NNc2ccc([N+](=O)[O-])cc2)cc1,5.77%
20,CN(O)C(=S)c1ccccc1,24.5%
21,Cc1ccccc1N(C(=O)CNC(=O)c1cccs1)C(C(=O)NC1CCCC1)c1ccncc1 (configuration not stated),4.44%
22,N#CC1=C(N)Oc2cc(N)ccc2C1c1ccccc1 (configuration not stated),23.9%

row,SMILES,activation
1,O=C(NC(=O)N1CCOCC1)c1ccccc1,67.4% (active)
2,O=C(NNC(=O)c1ccccc1O)c1ccccc1O,-124%
3,COC(=O)Cc1c(-c2[nH]c3ccccc3c2CC(=O)OC)[nH]c2ccccc12,-37.9%
4,COc1ccc(CCNC(=O)c2ccc(NC(=O)CC3SC(N4CCCCC4)=NC3=O)cc2)cc1OC (configuration not stated),-66.6%
5,NC(=O)C1(Nc2ccc([N+](=O)[O-])cc2)CCCC1,-13.2%
6,CCOc1ccc(CCNC(=O)COC(=O)C2CCN(S(=O)(=O)c3ccccc3)CC2)cc1OCC,-35%
7,CC(C)C(c1nnnn1CCc1ccccc1)N1CCN(C(=O)c2ccco2)CC1 (configuration not stated),424% (active)
8,O=C(NCc1ccccc1)c1cccc(NC(=O)C2CCCCC2)c1,-0.488%
9,CCCCNCCS(=O)(=O)NCc1ccccc1,2.76%
10,CC(C)(C)OC(=O)N(Cc1ccccc1)Cc1ccc(OCc2cccc(NC(=O)c3ccccc3)c2)cc1,-30.4%
11,O=C1NC(c2ccccc2)Cc2ccncc21 (configuration not stated),37.2%
12,COc1ccc(S(=O)(=O)N2CCC(C(=O)N3CCOCC3)CC2)cc1OC,0.407%
13,O=C(CCCCCCCC(=O)N1CCCCC1)N1CCCCC1,7.36%
14,COc1ccc(C(CNC(=O)c2cccc(S(=O)(=O)Nc3ccc(Br)cc3)c2)N(C)C)cc1 (configuration not stated),24.3%
15,COc1ccc(C(C(=O)NC2CCCCC2)N(C(=O)c2snc(C(N)=O)c2N)c2ccccc2OC)cc1 (configuration not stated),13.6%
16,O=[N+]([O-])c1ccc(NS(=O)(=O)c2ccccc2)c(Cl)c1,84.4% (active)
17,CN(C(=O)c1ccc(NC(=O)Cc2cccc(NC(=O)C3CCN(C(=O)c4ccccc4)CC3)c2)cc1)C1CC1,-15%
18,O=C(CC1Sc2ccccc2NC1=O)NNc1ccc(Cl)c(Cl)c1 (configuration not stated),-45.6%
19,O=C1OC(Cc2ccccc2)C(c2ccccc2)C1=O (configuration not stated),5.71%
20,O=C1CC(c2ccccc2)C(c2ccccc2)=NN1 (configuration not stated),1.49%
21,O=C(NNS(=O)(=O)c1ccc([N+](=O)[O-])cc1)C1CCCCC1,62.5% (active)
22,CN(CCc1ccccc1)C(=O)c1cccc(NC(=O)Cc2cccc(NC(=O)C3CCCN(C(=O)CCc4ccccc4)C3)c2)c1 (configuration not stated),-78.5%

row,SMILES,activation
1,N#CCc1c[nH]c2ccc([N+](=O)[O-])cc12,13.4%
2,COc1ccc(/C=C2/CCCc3ccccc3C2=O)cc1,-12.7%
3,Cc1ccc(NC(=O)C(C)OC(=O)C2CC3CCCC(C2)C3=O)cc1S(=O)(=O)N1CCOCC1 (configuration not stated),-2.41%
4,O=C(CSC(=S)N1CCOCC1)c1ccccc1,-13.4%
5,CC(=O)OC1CCC2C3CCC4=C(CC(F)C(=O)C4)C3CCC12C (configuration not stated),-3.99%
6,CC1=CC(C)(C)Nc2ccc(OC(=O)CN3C(=O)C4CCCCC4C3=O)cc21 (configuration not stated),9.46%
7,Nc1cc(=O)n(Cc2ccccc2)c(=O)n1Cc1ccccc1,-0.22%
8,O=C1C(Cl)=C(Oc2ccccc2)C(=O)c2ccccc21,-13.1%
9,Cc1ccccc1N1CCN(C(=O)c2cccnc2)CC1,2.45%
10,Cc1sc(NC(=O)C2=COCCO2)c(C#N)c1C,172% (active)
11,CC(C)C(c1nnnn1C1CCCCC1)N1CCN(C(=O)c2ccco2)CC1 (configuration not stated),4.65%
12,CN(C)CCNC(=O)c1ccc(Cl)c2cc3ccccc3nc12,8.43%
13,COc1ccc(CC(=O)N[C@@H]2c3cc(OC)c(OC)cc3C[C@H]2OCc2ccccc2)cc1,-26.8%
14,O=C(NN=CC=Cc1ccccc1)C(O)C(O)C(=O)NN=CC=Cc1ccccc1 (configuration not stated),-3.92%
15,c1ccc2cc3c(NCCN4CCOCC4)ccnc3cc2c1,30.5%
16,CCOc1cc(C(=O)N(Cc2ccccc2)c2ccc(C)cc2)ccc1OCC(=O)N1CCOCC1,-5.71%
17,COc1cc(/C=C/CNC[C@H]2O[C@@H](n3cnc(C(N)=O)n3)[C@H](O)[C@@H]2O)ccc1O,8.13%
18,Nc1ccc2c(c1)C(=Cc1cccnc1)c1ccccc1-2,-10.7%
19,CC(C)CN1CC(C)C(=O)N(c2ccccc2)C1=S (configuration not stated),3.77%
20,CCOC(=O)C(Cc1ccc(N)cc1)N1C(=O)c2ccccc2C1=O (configuration not stated),-16%
21,COc1ccc(CNC(=O)C[C@H]2C[C@H](C(=O)N3CCOCC3)[C@@]3(CCC4CCCC4)c4[nH]c5ccc(Cl)cc5c4CCN3C2=O)cc1OC,-30.3%
22,CCC(c1nnnn1C1CCCC1)N1CCN(C(=O)c2ccco2)CC1 (configuration not stated),3.81%

row,SMILES,activation
1,CCc1c(Nc2ccccc2C)nc(N)[nH]c1=O,-3.67%
2,CN1CCOC1c1ccc(C2OCCN2C)cc1 (configuration not stated),6.99%
3,Cc1cc(OCCCC(=O)Nc2cc(S(=O)(=O)N3CCOCC3)ccc2N2CCOCC2)ccc1Cl,-17.2%
4,O=C1C2C3C=CC(C3)C2C(=O)N1c1ncc([N+](=O)[O-])s1 (configuration not stated),8.82%
5,NC(=NC(=O)c1ccccc1)N1CCOCC1,1.4%
6,COc1ccc2sc(-c3ccccc3OC)c(-c3ccc(OCCN4CCCC4)cc3)c2c1,88% (active)
7,COc1ccc(C(CNC(=O)c2cc(S(=O)(=O)Nc3cccc(C)c3)ccc2C)N2CCCC2)cc1 (configuration not stated),21%
8,O=C(C[C@H]1C[C@H](C(=O)N2CCOCC2)[C@@]2(CCC3CCCC3)c3[nH]c4ccc(Cl)cc4c3CCN2C1=O)NCc1ccco1,82.2% (active)
9,COc1ccc(/C=C/C(=O)OCC(=O)N2CCN(S(=O)(=O)c3ccc(C)cc3C)CC2)cc1OC,-71.9%
10,CC/C(=C(/c1ccccc1)c1ccc(OCC[N+](C)(C)C)cc1)c1ccccc1,44.1%
11,CC(=O)OCC(=O)C1(O)CCC2C3CC(C)C4=CC(=O)CCC4(C)C3C(O)CC21C (configuration not stated),-0.166%
12,COc1ccc(C(C(=O)NC2CCCCC2)N(C(=O)CCl)c2ccccc2Cl)cc1 (configuration not stated),88.3% (active)
13,COc1ccccc1N(CC(=O)Nc1c(C)n(C)n(-c2ccccc2)c1=O)S(=O)(=O)c1ccccc1,12%
14,O=C1OC(Oc2ccc(Br)cc2)(c2ccccc2)c2ccccc21 (configuration not stated),-0.981%
15,O=[N+]([O-])c1ccc(N2CCOCC2)cc1,-9.57%
16,COc1ccc(-c2sc3ccccc3c2-c2ccc(OCCN3CCOCC3)cc2)cc1,-39.3%
17,O=C(NCCc1ccccc1)c1cccc(NC(=O)c2ccccc2)c1,-9.83%
18,O=C(CC(=O)c1cccnc1)c1ccccc1,-1.21%
19,CCOC(=O)C1CCCN(C(=O)C2CCN(S(=O)(=O)c3ccc(Cl)c(C(F)(F)F)c3)CC2)C1 (configuration not stated),22.7%
20,COc1ccc(CNC(=O)CN2C(=O)c3ccccc3S2(=O)=O)cc1,16.4%
21,N=C1c2ccccc2-c2ccccc21,9.24%
